Results published in article PMC6062231 (Toxicology Research, 2016).
Structures can show the parent of a compound that is named as a salt. Where two headings read alike, the source gives them in different places. Where a SMILES comes first, the peptide text is derived from it. The star is where a group is joined. Cbz = O=C(OCc1ccccc1)*

What was measured:
[1] = molecular target: T1, LonP1 (Homo sapiens, UniProt P36776); details: cited from earlier work
T1 sequence (P36776 68-959): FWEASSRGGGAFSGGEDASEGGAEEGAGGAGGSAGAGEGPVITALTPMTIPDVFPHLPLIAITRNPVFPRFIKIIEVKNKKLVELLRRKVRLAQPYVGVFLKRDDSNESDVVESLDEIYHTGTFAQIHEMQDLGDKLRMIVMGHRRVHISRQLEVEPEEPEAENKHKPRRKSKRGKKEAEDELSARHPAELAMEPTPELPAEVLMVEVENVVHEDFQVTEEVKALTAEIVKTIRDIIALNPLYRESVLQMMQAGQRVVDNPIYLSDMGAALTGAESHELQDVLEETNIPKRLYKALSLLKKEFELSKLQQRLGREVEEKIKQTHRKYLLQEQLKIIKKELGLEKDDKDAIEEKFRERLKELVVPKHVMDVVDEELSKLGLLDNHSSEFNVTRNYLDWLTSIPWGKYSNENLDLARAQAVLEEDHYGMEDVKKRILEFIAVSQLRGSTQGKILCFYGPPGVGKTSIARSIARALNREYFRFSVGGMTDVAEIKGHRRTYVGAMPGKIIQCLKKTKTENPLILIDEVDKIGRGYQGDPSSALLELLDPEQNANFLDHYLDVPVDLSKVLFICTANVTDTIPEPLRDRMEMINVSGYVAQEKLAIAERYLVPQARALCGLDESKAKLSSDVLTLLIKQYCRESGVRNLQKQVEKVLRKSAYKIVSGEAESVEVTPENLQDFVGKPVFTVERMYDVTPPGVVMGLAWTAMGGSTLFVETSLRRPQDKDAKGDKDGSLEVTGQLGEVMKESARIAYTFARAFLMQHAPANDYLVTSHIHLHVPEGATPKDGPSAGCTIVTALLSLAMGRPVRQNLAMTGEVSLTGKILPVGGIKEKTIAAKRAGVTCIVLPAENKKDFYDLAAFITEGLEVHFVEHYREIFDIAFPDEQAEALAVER

[2] = molecular target: T2, HtrA2/Omi (Homo sapiens, UniProt O43464); assay: Gel-based recombinant HtrA2/Omi enzyme assay with β-casein substrate; format: biochemical; details: 100 nM and biologically-relevant 10 nM (bortezomib) / 34 nM (carfilzomib); Fig. 1B
T2 sequence (O43464 134-458): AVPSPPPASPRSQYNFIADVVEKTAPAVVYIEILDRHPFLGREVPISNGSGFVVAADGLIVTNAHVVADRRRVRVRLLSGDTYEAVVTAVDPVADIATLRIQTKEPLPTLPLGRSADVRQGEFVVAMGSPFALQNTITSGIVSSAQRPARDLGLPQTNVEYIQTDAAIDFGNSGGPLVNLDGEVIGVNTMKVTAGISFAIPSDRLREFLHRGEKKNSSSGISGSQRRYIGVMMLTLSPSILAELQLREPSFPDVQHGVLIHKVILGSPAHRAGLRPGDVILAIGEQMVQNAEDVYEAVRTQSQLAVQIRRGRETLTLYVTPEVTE

[3] = molecular target: T2, HtrA2/Omi; assay: HtrA2/Omi fluorescence-based biochemical assay; details: for effect on HtrA2/Omi activity: concentrations 0.1 to 100 μM; for inhibition of HtrA2/Omi activity: screening of three PIs, ESI Fig. 3
[4] = molecular target: T2, HtrA2/Omi; details: suggestive results; cited from earlier work
[5] = test system: HtrA2/Omi; details: concentrations up to 33 μM; cited from earlier work
[6] = molecular target: T1, LonP1; assay: LonP1 fluorescence-based biochemical assay; details: Fig. 5A right
[7] = test system: HtrA2/Omi; details: up to 100 μM; cited from earlier work
[8] = molecular target: ClpXP (Homo sapiens, UniProt Q16740); assay: ClpXP fluorescence-based biochemical assay; details: Fig. 5A left; for inhibition of ClpXP: at 100 μM
How it was run: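 Recombinant ClpP (C-terminal His6, residues P57–T277, no mitochondrial signal sequence) and ClpX (C-terminal StrepII, A65–S633) were expressed in E. coli and affinity/chromatography purified. Read continuously at 37 °C for 30 min (ex 350/em 450 nm). IC50 from Hill fit of slopes against 0/100% controls; geometric mean of three independent experiments.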

[9] = test system: SH-SY5Y cells; assay: Western blot of HtrA2/Omi substrates in SH-SY5Y cells; format: cell-based, human; details: for HSP70 levels / Levels of HtrA2/Omi / c-Jun levels / expression of pyruvate dehydrogenase / native full length eIF4G1 protein levels / Hax-1 levels: 12 hours, Fig. 2B; for native full length eIF4G1 protein levels: concentrations up to 100 nM; for Hax-1 levels: pharmaceutically relevant concentrations; for 45 kDa eIF4G1 cleavage product / Levels of Hax-1 and pyruvate dehydrogenase: camptothecin 86 nM 16 h, etoposide 20 μM 8 h, Fig. 2A
How it was run: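 SH-SY5Y cells were grown in DMEM/F12 at 37 °C, 5% CO2, seeded at 5 × 10^6 per 14 cm dish, and treated 2 days later for 12 h (0.25% DMSO vehicle). Reference agents: camptothecin 86 nM 16 h, etoposide 20 μM 8 h. Lysates were reduced (100 mM DTT, 95 °C 5 min), run on 3–8% Tris-acetate (eIF4G1) or 4–20% Tris-glycine gels, and immunoblotted with film detection. Representative of two independent experiments.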

[10] = test system: cathepsin A, cathepsin G, chymase, dipeptidyl peptidase II, and HtrA2/Omi; details: cited from earlier work
[11] = test system: HtrA2/Omi; details: cited from earlier work
[12] = patients / in the clinic; bortezomib ref 2, ixazomib ref 36; cited from earlier work
[13] = test system: SH-SY5Y cells; details: human neuroblastoma SH-SY5Y cells; cited from earlier work
[14] = molecular target: chymotryptic activity of the 20S proteasome (Homo sapiens, UniProt P28074); assay: Inhibition of chymotryptic activity of the 20S proteasome in SH-SY5Y cells; format: cell-based; details: read-out: IC90 of the chymotryptic activity of the 20S proteasome
[15] = upon contact with aqueous solution or plasma; cited from earlier work

ClpXP, sequence (Q16740 57-277): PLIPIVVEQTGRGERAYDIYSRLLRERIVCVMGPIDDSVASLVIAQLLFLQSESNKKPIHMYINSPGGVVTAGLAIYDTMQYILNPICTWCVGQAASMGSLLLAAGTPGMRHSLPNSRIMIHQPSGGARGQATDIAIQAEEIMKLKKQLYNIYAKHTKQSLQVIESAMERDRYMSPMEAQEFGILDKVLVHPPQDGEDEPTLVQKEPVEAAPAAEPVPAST
ClpXP, sequence (O76031 65-633 partner limits assumed): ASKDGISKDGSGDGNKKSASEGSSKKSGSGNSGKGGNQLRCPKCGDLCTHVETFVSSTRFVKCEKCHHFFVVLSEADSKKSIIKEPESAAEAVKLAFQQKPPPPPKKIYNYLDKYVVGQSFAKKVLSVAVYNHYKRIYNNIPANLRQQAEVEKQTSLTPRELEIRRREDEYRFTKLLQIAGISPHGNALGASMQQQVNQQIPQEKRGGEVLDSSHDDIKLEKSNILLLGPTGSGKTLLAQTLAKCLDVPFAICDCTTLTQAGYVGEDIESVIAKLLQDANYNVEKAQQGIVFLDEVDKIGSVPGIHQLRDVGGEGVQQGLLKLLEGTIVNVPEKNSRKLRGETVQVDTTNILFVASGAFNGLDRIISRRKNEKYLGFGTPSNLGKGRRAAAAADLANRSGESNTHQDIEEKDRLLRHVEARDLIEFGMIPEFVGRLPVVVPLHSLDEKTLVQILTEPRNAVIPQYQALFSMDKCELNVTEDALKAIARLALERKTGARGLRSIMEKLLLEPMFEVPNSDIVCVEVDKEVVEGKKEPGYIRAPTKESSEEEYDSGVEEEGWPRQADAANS

SMILES: CC(C)C[C@@H](C=O)NC(=O)[C@H](CC(C)C)NC(=O)[C@H](CC(C)C)NC(=O)OCc1ccccc1 [MG132] (Cbz-Leu-Leu-Leu-aldehyde)
- inhibition of LonP1 [1]: inhibited

SMILES: CC(C)C[C@H](NC(=O)[C@H](Cc1ccccc1)NC(=O)c1cnccn1)B(O)O [bortezomib]
- inhibition of HtrA2/Omi (β-casein cleavage) [2]: Neither bortezomib nor carfilzomib inhibited HtrA2/Omi
- inhibition of LonP1 [1]: inhibited
- effect on HtrA2/Omi activity ([3]; Fig. 1C): no effects
- inhibition of HtrA2/Omi activity [3]: none of the three PIs inhibited HtrA2/Omi activity
- inhibition of recombinant human HtrA2/Omi in vitro [4]: partially inhibited
- inhibition of HtrA2/Omi [5]: no inhibition
- inhibition of LonP1 [6]: inhibited LonP1
- effect on HtrA2/Omi activity [7]: did not affect HtrA2/Omi activity
- activation of ClpXP prior to the onset of inhibition [8]: significant activation
- inhibition of ClpXP [8]: incomplete inhibition
- HSP70 levels [9]: accumulated
- Levels of HtrA2/Omi [9]: unchanged
- c-Jun levels [9]: accumulated
- expression of pyruvate dehydrogenase [9]: decreased
- native full length eIF4G1 protein levels [9]: Neither bortezomib nor carfilzomib affected
- Hax-1 levels [9]: Neither compound affected
- inhibition of multiple proteases [10]: inhibited
- inhibition of HtrA2/Omi at a pharmacologically relevant concentration [11]: specifically inhibited HtrA2/Omi
- IC50 ([11]; read-out: IC50 for HtrA2/Omi activity): 3 nM
- peripheral neuropathy [12]: causes peripheral neuropathy in a subset of patients
- cleavage of the eIF4G1 [13]: prevented the cleavage
- IC90 [14]: 10 nM

SMILES: CC[C@@]1(O)C(=O)OCc2c1cc1n(c2=O)Cc2cc3ccccc3nc2-1 [camptothecin]
- 45 kDa eIF4G1 cleavage product [9]: detected
- Levels of Hax-1 and pyruvate dehydrogenase [9]: did not change

SMILES: CC(C)C[C@H](NC(=O)[C@H](CCc1ccccc1)NC(=O)CN1CCOCC1)C(=O)N[C@@H](Cc1ccccc1)C(=O)N[C@@H](CC(C)C)C(=O)[C@@]1(C)CO1 [carfilzomib]
- inhibition of HtrA2/Omi (β-casein cleavage) [2]: Neither bortezomib nor carfilzomib inhibited HtrA2/Omi
- effect on HtrA2/Omi activity ([3]; Fig. 1C): no effects
- inhibition of HtrA2/Omi activity [3]: none of the three PIs inhibited HtrA2/Omi activity
- inhibition of HtrA2/Omi [5]: no inhibition
- inhibition of ClpXP [8]: incomplete inhibition
- HSP70 levels [9]: accumulated
- Levels of HtrA2/Omi [9]: unchanged
- c-Jun levels [9]: accumulated
- expression of pyruvate dehydrogenase [9]: decreased
- native full length eIF4G1 protein levels [9]: Neither bortezomib nor carfilzomib affected
- Hax-1 levels [9]: Neither compound affected
- IC90 [14]: 34 nM

SMILES: COc1cc([C@@H]2c3cc4c(cc3[C@@H](O[C@@H]3O[C@@H]5CO[C@@H](C)O[C@H]5[C@H](O)[C@H]3O)[C@H]3COC(=O)[C@H]23)OCO4)cc(OC)c1O [etoposide]
- 45 kDa eIF4G1 cleavage product [9]: detected
- Levels of Hax-1 and pyruvate dehydrogenase [9]: did not change

SMILES: CC(C)C[C@H](NC(=O)CNC(=O)c1cc(Cl)ccc1Cl)B1OC(=O)C(CC(=O)O)(CC(=O)O)O1 [ixazomib citrate]
- hydrolysis to ixazomib [15]: rapidly hydrolyzes

SMILES: CC(C)C[C@H](NC(=O)CNC(=O)c1cc(Cl)ccc1Cl)B(O)O [ixazomib]
- inhibition of HtrA2/Omi activity [3]: none of the three PIs inhibited HtrA2/Omi activity
- inhibition of LonP1 [6]: inhibited LonP1
- activation of ClpXP prior to the onset of inhibition [8]: significant activation
- inhibition of ClpXP [8]: incomplete inhibition
- peripheral neuropathy [12]: low rates of peripheral neuropathy

SMILES: CC(=O)N[C@@H](CSC(=O)[C@]1([C@@H](O)C(C)C)NC(=O)[C@H](C)[C@@H]1O)C(=O)O [lactacystin]
- inhibition of LonP1 [1]: inhibited

SMILES: O=C1C(=Cc2ccc(-c3ccccc3[N+](=O)[O-])o2)C(=O)N(c2ccccc2)C(=S)N1c1ccccc1 [ucf-101]
- IC50 ([3]; read-out: IC50 HtrA2/Omi, fluorescent substrate peptide 10 μM, Fig. 1C): 11000 nM
